{"data": "Results pooled from the literature", "target": "Serine/threonine-protein kinase MARK1 (MARK1, Homo sapiens, UniProt Q9P0L2)", "note": "Lines come from different studies, so protocols differ."}
{"SMILES": "Cc1nn(C)cc1-c1nc2c(N3CCN(Cc4ccc(Cl)cc4)CC3)c(Cl)cnc2[nH]1", "effect on": "binding", "technique": "competition with immobilised ligand", "concentration": "1 µM", "endpoint": "remaining binding", "value": "78%"}
{"SMILES": "COc1ncccc1-c1cnn2ccc(N3CCN(C(=O)OC(C)C)CC3)nc12", "effect on": "binding", "technique": "competition with immobilised ligand", "concentration": "1 µM", "endpoint": "remaining binding", "value": "100%"}
{"SMILES": "O=c1[nH]c2ccccc2n1C1CCN(Cc2ccc(-c3[nH]c4cc5ncnc5cc4nc3-c3ccccc3)cc2)CC1", "effect on": "cell-free assay", "concentration": "0.5 µM", "endpoint": "remaining signal", "value": "104%"}
{"SMILES": "Cn1cc(-c2cccc(N3CCc4c(sc5c4CC(C)(C)C5)C3=O)c2CO)cc(Nc2ccncn2)c1=O", "effect on": "enzyme activity", "mode": "inhibitor", "concentration": "1 µM", "endpoint": "inhibition", "value": "1%"}
{"SMILES": "COc1cc(Nc2ncc(F)c(Nc3ccc4c(n3)NC(=O)C(C)(C)O4)n2)cc(OC)c1OC", "effect on": "binding", "technique": "competition with immobilised ligand", "concentration": "10 µM", "endpoint": "inhibition", "value": "94%"}
{"SMILES": "CC(C)(C)c1cc(C=C(C#N)C#N)cc(Br)c1O", "effect on": "enzyme activity", "mode": "inhibitor", "concentration": "0.5 µM", "endpoint": "remaining activity", "value": "98.8%"}
{"SMILES": "C#Cc1n[nH]c2c(-c3cn([C@@H](C)c4ccccn4)c(=O)[nH]c3=O)cc(F)cc12", "effect on": "enzyme activity", "mode": "inhibitor", "concentration": "0.1 µM", "endpoint": "inhibition", "value": "4.9%"}
{"SMILES": "Cn1cc(-c2cc(F)cc(N3CCn4c(cc5c4CCCC5)C3=O)c2CO)cc(Nc2ccc(N3CCN(C4COC4)CC3)cn2)c1=O", "effect on": "enzyme activity", "mode": "inhibitor", "concentration": "0.1 µM", "endpoint": "inhibition", "value": "10%"}
{"SMILES": "N#CC1(c2ccccn2)CCN(Cc2cc(C(=O)O)c(=O)n3ccccc23)CC1", "effect on": "cell-free assay", "technique": "competition with immobilised ligand", "concentration": "1 µM", "endpoint": "remaining binding", "value": "94%"}
{"SMILES": "Nc1ncc(-c2nc(N3CCOCC3)nc(N3CCOCC3)n2)c(C(F)F)n1", "effect on": "binding", "technique": "competition with immobilised ligand", "concentration": "10 µM", "endpoint": "remaining binding", "value": "88%"}
{"SMILES": "Cn1cncc1[C@@](O)(COc1ccc(C#N)cc1-c1ccc(OC(F)(F)F)cc1)c1ccc(C#N)cc1", "effect on": "cell-free assay", "technique": "competition with immobilised ligand", "concentration": "1 µM", "endpoint": "remaining binding", "value": "100%"}
{"SMILES": "C#Cc1n[nH]c2c(-c3cn([C@@H](C)c4ccccc4)c(=O)[nH]c3=O)cc(F)cc12", "effect on": "enzyme activity", "mode": "inhibitor", "concentration": "0.1 µM", "endpoint": "inhibition", "value": "4.1%"}
